We go through 23 molecules from ChEMBL document CHEMBL1159121, “Synthesis, in vitro structure-activity relationship, and in vivo studies of 2-arylthiazolidine-4-carboxylic acid amides as anticancer agents” (Bioorg Med Chem, 2010).

Series [1] has as its system A-375. The experiment in a line: Antiproliferative activity against human A375 cells after 48 hrs by SRB assay. The format is functional, cell-based. The following applies: A-375, 48 h. The procedure, abridged: (§1)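 Melanoma lines and control fibroblasts grown at 37 °C, 5% CO2, then exposed to a wide concentration range for 48 h in round-bottom 96-well plates. Fixed with 10% TCA, stained with SRB, protein read at 560 nm. IC50 (50% growth inhibition versus untreated) obtained by nonlinear regression.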
(In general: The SRB assay estimates cell density from bound dye.)

Series [2] can be described thus: Cytotoxicity against human fibroblasts after 48 hrs by SRB assay. The format is cell-based. Particulars: Fibroblast. An outline of the steps: as §1
The subject of series [3] is PPC-1. The experiment in a line: Antiproliferative activity against human PPC1 cells after 96 hrs by SRB assay. The format is functional, cell-based. Particulars: PPC-1, 96 h. The procedure, abridged: (§2)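 Prostate lines in RPMI1640/10% FBS; RH7777 in DMEM/10% FBS. Cells TCA-fixed, stained with 0.4% SRB, absorbance read at 540 nm. IC50 from nonlinear regression of % survival against concentration.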

Series [4] deals with LNCaP. Briefly: Antiproliferative activity against human LNCAP cells after 96 hrs by SRB assay. The format is functional, cell-based. The procedure, abridged:
as §2

Series [5] relates to PC-3. Briefly: Antiproliferative activity against human PC3 cells after 96 hrs by SRB assay. The format is functional, cell-based. The following applies: PC-3, 96 h.
The test system of series [6] is RH7777. The experiment in a line: Cytotoxicity against rat RH7777 cells after 96 hrs by SRB assay. The format is cell-based. The following applies: RH7777, 96 h. An outline of the steps: as §2
Series [7] concerns DU-145. Briefly: Antiproliferative activity against human DU145 cells after 96 hrs by SRB assay. The format is functional, cell-based. Particulars: DU-145, 96 h. The procedure, abridged: as §2
A short description of series [8]: Antiproliferative activity against mouse B16-F1 cells after 48 hrs by SRB assay. The format is functional, cell-based. The following applies: B16-F1, 48 h. An outline of the steps:
as §1

A short description of series [9]: Antiproliferative activity against human WM164 cells after 48 hrs by SRB assay. The format is functional, cell-based. Particulars: WM164, 48 h. An outline of the steps: as §1
The nature of series [10]: Selectivity ratio of IC50 for human fibroblasts to IC50 for human melanoma cells. The format is ADME. The following applies: human fibroblasts and human melanoma cells, read-out: Ratio IC50.
The subject of series [11] is RH7777. Briefly: Selectivity ratio of IC50 for rat RH7777 cells to IC50 for human prostate cancer cells. The procedure, abridged: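 Ratio of RH7777 IC50 to the mean IC50 over four prostate lines (DU 145, PC-3, LNCaP, PPC-1). Prostate lines grown in RPMI1640/10% FBS and RH7777 in DMEM/10% FBS. Read by SRB (0.4%) at 540 nm; IC50 by nonlinear regression.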

In the case of `CCCCCCCCCCCCCCCCOC(=O)[C@@H]1CSC(c2ccc(NC(C)=O)cc2)N1` (mixture of isomers), the IC50 in [1] was 28 µM; in [2], > 100 µM; in [3], > 20 µM; in series [4], > 20 µM; in series [5] it was > 20 µM; in series [6], > 20 µM. The results for the IC50 in series [7], in series [8] and in series [9] were > 20 µM, 41.9 µM and 18.5 µM, respectively.

Regarding `CN(C)/N=N/c1[nH]cnc1C(N)=O` [DACARBAZINE], the IC50 in [1], in [2], in series [8] and in series [9] was > 100 µM throughout.

Turning to `CCCCCCCCCCCCCCCCNC(=O)[C@@H]1CSC(c2ccccc2)N1` (mixture of isomers), the IC50 was determined as 2.2 µM in [2] and 0.7 µM in series [9].

Regarding `CCCCCCCCCCCCCCCCNC(=O)[C@@H]1CSC(c2ccc(OC)cc2)N1` (mixture of isomers), the IC50 is 1.5 µM in series [1]; 0.4 µM in [3]; 1.1 µM in series [4]; 2.7 µM in series [5]; 8.4 µM in [6]; 2.2 µM in [7]. Moreover, the values for the IC50 in series [8] and in series [9] were 2.3 µM and 1 µM, respectively. Further, the selectivity ratio in [10] came to 5.1. Moreover, in [11], the “Ratio IC50” value was found to be 5.3.

Take `CCCCCCCCCCCCCCCCNC(=O)[C@@H]1CSC(c2ccc(N)cc2)N1` (mixture of isomers): the IC50 in series [3] worked out at 0.6 µM; in [4], 1.5 µM; in series [5], 2.4 µM; in series [6], 9.4 µM; in series [7] it was 2.6 µM. The “Ratio IC50” value in series [11] turned out to be 5.3.

Turning to `CCCCCCCCCCCCCCCCNC(=O)[C@@H](N)CSCc1ccccc1`, the IC50 is 15.1 µM in [1], 16.4 µM in [2] and 12.8 µM in series [9].

As for `CCCCCCCCCCCCNC(=O)[C@@H]1CSC(c2ccc(N)cc2)N1` (mixture of isomers), the IC50 in series [3] is 1.2 µM; in [4], 2 µM; in series [5], 2.9 µM; in series [6], 7.3 µM; in [7] it was 2.4 µM. In series [11], the “Ratio IC50” value came to 3.4.

With `CC(=O)Nc1ccc(C2N[C@H](C(=O)Nc3nc4ccccc4s3)CS2)cc1` (mixture of isomers), the IC50 was 45.9 µM in [1]; > 100 µM in [2]; > 20 µM in series [3]; > 20 µM in series [4]; > 20 µM in series [5]; > 20 µM in series [6]. Besides, the IC50 is > 20 µM in series [7], 55.3 µM in series [8] and > 100 µM in series [9].

Regarding `CCCCCCCCCCCCCCNC(=O)[C@H]1CSC(c2cc(OC)c(OC)c(OC)c2)N1` (mixture of isomers), the IC50 in series [3] amounted to 0.7 µM; in [4], 1.9 µM; in series [5] it was 2.9 µM; in series [6], 5.8 µM; in series [7], 2.1 µM.

Turning to `CC(=O)Nc1ccc(C2N[C@H](C(=O)NC3C4CC5CC(C4)CC3C5)CS2)cc1` (mixture of isomers), the IC50 in series [1] was 66 µM; in series [2], > 100 µM; in series [3] it was > 20 µM; in [4], 9.7 µM; in [5] it was > 20 µM; in series [6] it was > 20 µM. For the same molecule, the IC50 in series [7] was > 20 µM; in series [8], 108 µM; in series [9] it was 64.4 µM.

With `CCCCCCCCNC(=O)[C@@H]1CSC(c2cc(OC)c(OC)c(OC)c2)N1` (mixture of isomers), the concentration for half-maximal inhibition (IC50) in series [3] was 14 µM; in series [4], 2.7 µM; in [5], > 20 µM; in series [6], > 20 µM; in series [7], 17.3 µM.

For the molecule `CCCCCCCCCCCCCCNC(=O)[C@@H]1CSC(c2cc(OC)c(OC)c(OC)c2)N1` (mixture of isomers), the IC50 in series [3] amounted to 0.6 µM; in [4], 2 µM; in series [5], 2.6 µM; in [6], 6.1 µM; in [7], 2.2 µM.

Consider `CCCCCCCCCCNC(=O)[C@@H]1CSC(c2cc(OC)c(OC)c(OC)c2)N1` (mixture of isomers), for which the IC50 is 2.1 µM in [3]; 2.2 µM in series [4]; 4.4 µM in series [5]; 6 µM in series [6]; 4.1 µM in [7].

Consider `CNC(=O)c1cc(Oc2ccc(NC(=O)Nc3ccc(Cl)c(C(F)(F)F)c3)cc2)ccn1` [SORAFENIB], for which, in [10], the selectivity ratio amounted to 3. The IC50 was 4.9 µM in series [8] and 5 µM in series [9].

As for `CCCCCCCCCCCCCCCCNC(=O)[C@@H]1CSC(c2ccc(NC(N)=O)cc2)N1` (mixture of isomers), the IC50 in series [1] was found to be 3.6 µM; in [2] it was 7.2 µM; in series [3], 0.5 µM; in [4] it was 1.8 µM; in [5], 2.5 µM; in series [6], 6.7 µM. The IC50 in series [7] was determined as 3.2 µM; in series [9], 1.7 µM. Also, the selectivity ratio in series [10] amounted to 1.8. The “Ratio IC50” value in series [11] came to 3.4.

Regarding `CC(=O)Nc1ccc(C2N[C@H](C(=O)Nc3ccc4c(c3)Cc3ccccc3-4)CS2)cc1` (mixture of isomers), the selectivity ratio in series [10] is 11.3.

Turning to `CCCCCCCCCCCCNC(=O)[C@@H]1CSC(c2cc(OC)c(OC)c(OC)c2)N1` (mixture of isomers), the IC50 in series [3] stood at 1 µM; in [4], 1.4 µM; in series [5], 2.9 µM; in [6], 6.5 µM; in series [7], 2.8 µM.

In the case of `CCCCCCCCCCCCCCCCCCN(C)C(=O)[C@@H]1CSC(c2ccc(NC(C)=O)cc2)N1` (mixture of isomers), the IC50 is 20.6 µM in series [1]; > 100 µM in [2]; 0.8 µM in [3]; 1.8 µM in series [4]; 3.7 µM in series [5]; 9.2 µM in [6]. Moreover, the IC50 in [7] amounted to 3.9 µM; in [8] it was 18.9 µM; in series [9] it was 10.7 µM. The “Ratio IC50” value in [11] was determined as 3.6.

Turning to `CCCCCCCCCCCCCCCCNC(=O)[C@@H](N)CSC`, the IC50 was 12.9 µM in series [1], 61.2 µM in series [2] and 14.4 µM in [9].

As for `CCCCCCCCCCCCCCCCNC(=O)CNCc1ccc(NC(C)=O)cc1`, the IC50 in series [1] came out at 11.9 µM; in series [2], 24 µM; in series [9], 10.2 µM.

With `CCCCCCCCCCCCCCCCNC(=O)[C@@H]1CSC(c2ccc(NS(C)(=O)=O)cc2)N1` (mixture of isomers), the IC50 in [1] was 50.6 µM; in [2] it was > 100 µM; in series [3], 1.1 µM; in series [4] it was 4.8 µM; in series [5] it was > 20 µM; in series [6], > 20 µM. Also, the IC50 was > 20 µM in series [7], 114 µM in [8] and 18.6 µM in [9].

`CCCCCCCCCCCCCCCCNC(=O)[C@H](CSC)NCc1ccc(NC(C)=O)cc1`: the results for the IC50 in [1], in [2] and in series [9] were 108 µM, > 100 µM and 145 µM, respectively.

In the case of `CC(=O)Nc1ccc(C2N[C@H](C(=O)NC34CC5CC(CC(C5)C3)C4)CS2)cc1` (mixture of isomers), the IC50 in series [1] was 138 µM; in [2], > 100 µM; in series [3], > 20 µM; in [4] it was 5.7 µM; in series [5] it was > 20 µM; in series [6], > 20 µM. In addition, the values for the half-maximal inhibitory concentration (IC50) in series [7], in [8] and in series [9] were > 20 µM, 96.5 µM and 128 µM, respectively.

What is called IC50 is the concentration at which inhibition is half-maximal.
